Source: PubChem BioAssay (several laboratories)
Compounds with a hit are over-represented: about 4.5% of the library has one in this group of screens.
STAT1 act: activators of IFN-gamma induced STAT1 signaling | NIH 3T3 STAT1-luciferase reporter, luminescence; 100% = IFN-gamma alone, no compound | activation (% of control), % at 5.5 µM | 200,000 compounds, 2.6% hits | AID 932;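 active = activation above the screen-wide mean activation plus 3 SD, cut at about 130% in these data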;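 note: raw ratio to IFN-gamma control signal so 100% means no change and 0% no light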
APP 5'UTR act: activates APP 5'UTR luciferase reporter. 190,000 compounds, 1% hits. activation, % at 2 µM. AID 1276. SH-SY5Y APP 5'UTR luciferase reporter, luminescence; zero percent = DMSO vehicle wells;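 active = activation above a set limit, based on mean plus 3 SD of controls, cut at about 140% in these data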
AHR activator: activates the human aryl hydrocarbon receptor | 320,000 compounds, 2.5% hits | P35869 | AHR-responsive luciferase reporter cells, luminescence | activation, % at 5 µM | AID 2796; in the data active = activation above about 47%;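 note: 0% = vehicle wells and 100% = reference agonist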
NF-kB expr up: raises NF-kB expression in human neuronal cells. 190,000 compounds, 1.6% hits. fold change at 12.5 µM. NF-kB reporter expression; active compounds read high; in the data active = fold change above about 3.3
PERK inh: inhibitors of human PERK kinase | Q9NZJ5 | CHO PERK-DD fusion, SEAP luminescence translation reporter | inhibition, % at 5.6 µM | 220,000 compounds, 0.17% hits;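 active = inhibition above the mean inhibition of all tested compounds plus 3 SD, set separately per screening campaign, cut at about 2.9% in these data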;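 note: PERK kinase domain activated by AP20187 dimerizer at 100 nM; 0% = DMSO with dimerizer and 100% = rapamycin at 8.4 µM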
MDM2 E3 inh: blocks human Mdm2 ubiquitin ligase activity; 210,000 compounds, 0.11% hits; Q00987; signal enhancement, % at 5 µM; cell-based MDM2 ubiquitination luciferase reporter, 2 h; 0 = plate control, 100 = twice control, blank-subtracted;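 active = signal enhancement of 30% or more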;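 note: luminescence tracks abundance of the self-degrading MDM2-luciferase fusion protein; higher signal means inhibition of MDM2 E3 ligase activity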
Target sequence (Q00987 whole entry, looked up, the tested form may be a part): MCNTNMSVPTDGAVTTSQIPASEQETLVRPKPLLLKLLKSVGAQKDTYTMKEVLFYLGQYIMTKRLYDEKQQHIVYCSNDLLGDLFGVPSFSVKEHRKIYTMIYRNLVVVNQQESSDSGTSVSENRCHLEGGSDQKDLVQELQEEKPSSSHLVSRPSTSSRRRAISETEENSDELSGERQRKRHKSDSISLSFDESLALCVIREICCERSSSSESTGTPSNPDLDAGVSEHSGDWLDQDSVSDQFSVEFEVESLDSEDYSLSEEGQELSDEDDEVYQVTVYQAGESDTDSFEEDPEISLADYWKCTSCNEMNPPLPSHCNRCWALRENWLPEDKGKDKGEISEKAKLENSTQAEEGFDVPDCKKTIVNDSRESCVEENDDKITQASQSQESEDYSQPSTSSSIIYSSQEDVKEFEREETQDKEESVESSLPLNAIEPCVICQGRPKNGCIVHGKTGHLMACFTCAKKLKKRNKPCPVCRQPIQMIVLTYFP
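Buffer or medium: Cells held in DMEM | Assay system: Stable mammalian line carrying autodegrading MDM2–luciferase fusion reporter | Quantity: 2000 cells/well | Times: 4 h settle plus 2 h compound, 37 °C | Doses: One concentration, 5 µM, with 0.2% DMSO | Technique: Luminescence with SteadyLite reagent, 15 min at room temperature | Benchmarks: Plate controls and plate blanks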
* hit, by the source's call; . = no result given.

SMILES | STAT1 act | APP 5'UTR act | AHR activator | NF-kB expr up | PERK inh | MDM2 E3 inh
NC(=O)c1c(NC(=O)c2ccccc2Cl)sc2c1CCC2 | . | . | 35 | . | . | .
CCc1cccc(CC)c1NC(=O)C1CCN(C(=O)c2ccco2)CC1 | . | . | 0 | . | . | .
c1ccc(Cn2nnc3c(Nc4ccc5c(c4)OCO5)nc(C4CC4)nc32)cc1 | 94 | -4 | 70* | 1 | 0 | 5
COc1ccc(Cn2c(SCC#N)nc3ccc(N4CCOCC4)cc3c2=O)cc1 | 136* | 60 | 6 | 2.9 | 0 | 5
C(=N\NC1=Nc2cccc3cccc1c23)/c1cccnc1 | 150* | 74 | 74* | 1 | 0 | -8
Cc1nc2c(cnn2-c2ccccc2)c(=O)[nH]1 | 111 | 0 | 3 | . | 0 | -4
COC(=O)Cc1ccc(O)c(N)c1 | 94 | 3 | -1 | 1.2 | 1 | -3
O=C(Nc1ccc(Cl)cc1)C1=Cc2ccccc2OC1 | 143* | 210* | 72* | 9.2* | 0 | -11
COCCC1CCCCN1Cc1cn(-c2ccccc2)nc1-c1ccc2c(c1)OCO2 (stereo unspecified) | 102 | 24 | 24 | 1 | 1 | -12
O=C(COC(=O)Cc1cccc(C(F)(F)F)c1)Nc1ccc2c(c1)OCCO2 | 103 | -12 | -1 | 1.1 | 1 | -10
CCCCC(=O)Nc1nc2c(s1)COc1ccccc1-2 | . | . | 49* | . | . | .
Cc1ccc(C#N)c(SCc2cc3c(cc2Cl)OCO3)n1 | 101 | 19 | 51* | 1.1 | 1 | -24
O=C(CSc1nncn1-c1ccccc1)NC1CCCCC1 | 100 | -4 | 3 | 1.1 | 0 | -7
COc1cc(OC)cc(C(=O)NC2CCN(CCCOc3ccccc3)CC2)c1 | . | . | -1 | . | . | .
Cc1cccc(NC(=O)c2cccc(C(=O)Nc3cccc(C)n3)c2)n1 | . | . | 50* | . | . | .
COc1cc2c(cc1NC(=O)CSc1cccc[n+]1[O-])oc1ccccc12 | 109 | -6 | 80* | 1.1 | 0 | -7
COc1cc(NC(=O)c2cccc(F)c2)cc(OC)c1OC | 97 | 3 | 63* | 0.88 | 2 | -1
C=CCNc1nc(N2CCCCC2)c(C#N)c2c1CN(Cc1ccccc1)CC2 | 106 | 3 | 3 | 4.7* | -1 | -16
COc1ccc(NCCC(O)c2ccc(Cl)cc2)cc1 (stereo unspecified) | . | . | 4 | . | . | .
O=C(N/N=C/c1ccccn1)c1ccncc1 | . | . | 8 | . | . | .
CC(C)NC(=O)c1cc(-c2ccc(Br)cc2)on1 | 150* | 115 | -5 | 4.9* | 1 | -6
Nc1c(C(=O)N2CCOCC2)sc2nc3c(cc12)CCCC3 | . | . | 49* | . | . | .
Oc1ccc(Nc2nc(-c3cccnc3)cs2)cc1 | . | . | 74* | . | . | .
Cc1cc(N/N=C/c2ccccc2Br)nc2ccccc12 | 102 | 22 | 52* | 1.7 | 0 | -19
Cc1c(NC(=O)COC(=O)c2cccn2C)c(=O)n(-c2ccccc2)n1C | . | . | 5 | . | . | .
SMILES | STAT1 act | APP 5'UTR act | AHR activator | NF-kB expr up | PERK inh | MDM2 E3 inh
Cn1c(SCc2cccc([N+](=O)[O-])c2)nc2ccccc2c1=O | . | . | 1 | . | . | .
O=C(Cc1c(Cl)cccc1Cl)NC1=NCCS1 | 109 | 11 | 2 | 1.1 | 0 | -7
CCn1c(SCC(=O)O)nnc1-c1ccccc1OC | 98 | 0 | 17 | 1.3 | 0 | -1
Cc1ccc(S(=O)(=O)Oc2ccc(/C=N/N=C3/NC(=O)C(CC(=O)O)S3)cc2)cc1[N+](=O)[O-] (stereo unspecified) | . | . | -1 | . | . | .
CCOc1ccc(-c2ccc(SCC(=O)Nc3nnc(C)s3)nn2)cc1 | 103 | 183* | 3 | 2.6 | 1 | -40
Cc1ccccc1OCC(=O)OCC(=O)c1ccc(OCc2ccccc2)cc1 | 119 | 37 | 4 | 2.2 | 0 | -2
CCCn1nnc(NC(=O)c2ccccc2Cl)n1 | 110 | 12 | 1 | 1.7 | 0 | -6
C/C(=N\Nc1nc(C)cc(-c2ccccc2)n1)c1cccc(N)c1 | . | . | 49* | . | . | .
O=[N+]([O-])c1cccc(S(=O)(=O)NCCOc2cccc3cccnc23)c1 | . | . | 12 | . | . | .
Cn1c(=N)n(CC(=O)c2cccs2)c2ccccc21 | 134* | 160* | 49* | 3.9* | -1 | -33
Fc1cccc(/C=N/Nc2ccc3ccccc3n2)c1 | 68 | 225* | 16 | 1.2 | 1 | -67
Cn1c(-c2ccc(F)cc2)cnc1SCC(=O)N1CCCCC1 | 138* | 123 | -6 | 3.9* | -1 | -51
COc1ccc(C)cc1S(=O)(=O)N(C)CC(=O)NCc1ccncc1 | . | . | 1 | . | . | .
Cc1ccc(/C=N/Nc2nc(C(C)(C)C)cs2)o1 | 124 | 65 | 50* | 1.9 | 0 | -8
N=c1n(CC(=O)c2ccc(Br)s2)c2ccccc2n1Cc1ccccc1 | . | . | 71* | . | -1 | -16
Cc1ccc(OCCOc2cccc(Br)c2)c([N+](=O)[O-])n1 | 132* | 54 | 1 | 2.5 | 0 | -5
C/C(=N\Nc1nc2c(s1)CCCC2)c1ccccc1 | 149* | 15 | 21 | 2.1 | 0 | .
O=C(Nc1ccccc1Cl)c1cccc(COc2cc(Cl)ccc2Cl)c1 | 129* | 24 | 20 | 1.6 | 1 | 2
COc1cnn(-c2ccc(C)cc2)c(=O)c1Cl | 141* | 24 | 0 | 2 | 1 | -12
COc1cccc(C(=O)NCC(=O)OCC(=O)c2ccccc2)c1 | 150* | 3 | 4 | 1.1 | 1 | -6
COCC(=O)n1nc(-c2ccccc2)nc1NCc1ccc(N(C)C)cc1 | 142* | 52 | 24 | 2.1 | 0 | -10
CC(=O)NC(Cc1c[nH]c2ccccc12)C(=O)OCC(=O)N1CCCCCC1 (stereo unspecified) | 99 | 10 | 1 | 0.97 | 1 | -10
COCC(C)n1c(SCC(=O)c2cc(C)n(C)c2C)nc2ccccc2c1=O (stereo unspecified) | 85 | 7 | 4 | 1 | 0 | 7
Cc1cc(C(=O)CSc2nnc(N)s2)c(C)n1Cc1cccs1 | 111 | 136* | -8 | 2.7 | -1 | -55
Cc1ccc(NC(=O)CN2C(=O)N/C(=C/c3ccc(N4CCOCC4)cc3)C2=O)cc1 | 126 | 28 | 58* | 2.1 | 1 | -8
SMILES | STAT1 act | APP 5'UTR act | AHR activator | NF-kB expr up | PERK inh | MDM2 E3 inh
O=C(NCC1CCCO1)C(c1cccs1)N(C(=O)c1ccc(CN2CCOCC2)o1)c1ccc(Cl)cc1 (stereo unspecified) | 98 | -9 | -3 | 0.95 | 0 | 1
Cc1cc(C(=O)CSc2nc3ccccc3o2)c(C)n1C1CC1 | 136* | 99 | -4 | 2.2 | 1 | -6
Cn1nccc1NC(=O)Nc1ccc(Cl)cc1 | . | . | 2 | . | 2 | -23
CC1=NN(C(N)=S)C(=O)C1N=Nc1ccc(C)c(Br)c1 (stereo unspecified) | . | . | 58* | . | . | .
CC(C)(C)C(=O)NC(=S)Nc1cccc(C(=O)O)c1 | 131* | 86 | 12 | . | 1 | .
COc1ccc(-c2nnnn2C)cc1S(=O)(=O)Nc1ccc(C)cc1C | . | . | 9 | . | . | .
Fc1cccc(Cl)c1Cc1noc(/C=C/c2ccccc2)n1 | 121 | 48 | -2 | 1.6 | 1 | -10
COc1ccc(CNC(=O)c2noc3c2CCCCC3)cc1 | 106 | -1 | 2 | 1.6 | 0 | 18
O=C(/C=C/c1ccco1)NC(=S)Nc1ccccn1 | 118 | 89 | 66* | 2.1 | 0 | -7
